Test results taken from ChEMBL document CHEMBL3044605, “Inhibition of the Fe(4)S(4)-cluster-containing protein IspH (LytB): electron paramagnetic resonance, metallacycles, and mechanisms” (J Am Chem Soc, 2010).

biological target: T1, 4-hydroxy-3-methylbut-2-enyl diphosphate reductase (Aquifex aeolicus (strain VF5), UniProt O67625); assay: Inhibition of Aquifex aeolicus IspH expressed in Escherichia coli BL21 (DE3) using HMBPP substrate; format: single protein
T1 sequence (O67625 whole entry): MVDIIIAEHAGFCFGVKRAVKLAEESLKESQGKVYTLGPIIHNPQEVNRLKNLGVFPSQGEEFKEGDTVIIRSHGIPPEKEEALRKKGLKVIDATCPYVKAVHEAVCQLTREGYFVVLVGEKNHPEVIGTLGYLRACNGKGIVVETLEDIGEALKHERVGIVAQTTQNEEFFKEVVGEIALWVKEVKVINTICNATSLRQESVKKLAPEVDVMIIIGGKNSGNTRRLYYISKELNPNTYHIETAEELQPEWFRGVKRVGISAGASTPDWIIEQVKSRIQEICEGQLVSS
Procedure, shortened: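 A. aeolicus IspH expressed in BL-21(DE3), Ni-NTA purified, Fe4S4 cluster reconstituted anaerobically (DTT, sulfur, FeCl3; A410/A280 ≥0.38). Anaerobic assay, room temp, pH 8.0 Tris/NaCl/glycerol buffer, 0.4 mM dithionite, 2 mM methyl viologen, 72 nM IspH. Inhibitor preincubated 10 min, then 34 μM HMBPP added. Initial rates at 732 nm, dose-response fit for IC50; Ki via Cheng-Prusoff (KM 7 μM).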

Row | Compound | IC50 [µM] | Ki [µM]
1 | O=P(O)(O)OP(=O)(O)OCc1ccncc1 [(PYRIDIN-4-YL)-METHYL-DIPHOSPHATE] | 149 | –
2 | CC(Cc1cccnc1)(P(=O)(O)O)P(=O)(O)O | > 1000 | –
3 | O=P(O)(O)OP(=O)(O)OCC#CCO [4-HYDROXYBUT-2-YNYL DIPHOSPHATE] | 26 | –
4 | N#CCCOP(=O)(O)OP(=O)(O)O [2-CYANOETHYL DIPHOSPHATE] | 53 | –
5 | O=P(O)(O)OP(=O)(O)OCCc1cccnc1 [PYRIDIN-3-YL-ETHYL-DIPHOSPHATE] | 9.1 | 1.2
6 | O=P(O)(O)OP(=O)(O)OCc1cccnc1 | 38 | –
7 | Cc1ccnc(NC(P(=O)(O)O)P(=O)(O)O)c1 | 67 | –
8 | C#CCCCOP(=O)(O)OP(=O)(O)O [PENT-4-YNYL DIPHOSPHATE] | 6.5 | –
9 | O=P(O)(O)C(O)(Cc1ccccn1)P(=O)(O)O | 485 | –
10 | Cc1ccc[n+](CC(O)(P(=O)([O-])O)P(=O)(O)O)c1 (configuration not stated) | 540 | –
11 | C#CCOP(=O)(O)OP(=O)(O)O [PROP-2-YNYL DIPHOSPHATE] | 6.7 | –
12 | N#CCOP(=O)(O)OP(=O)(O)O [CYANOMETHYL DIPHOSPHATE] | 245 | –
13 | O=P(O)(O)OP(=O)(O)OCc1ccccn1 [(PYRIDIN-2-YL)-METHYL-DIPHOSPHATE] | 1200 | –
14 | O=P(O)(O)C(O)(Cc1cccnc1)P(=O)(O)O [RISEDRONIC ACID] | > 1000 | –
15 | O=P(O)(O)C(CNc1ccccn1)P(=O)(O)O | > 1000 | –
16 | O=P(O)(O)OP(=O)(O)OCc1ccc(Cl)nc1 | 3700 | –
17 | O=P(O)(O)OP(=O)(O)OCCCc1cccnc1 [PYRIDIN-3-YL-PROPYL-DIPHOSPHATE] | 463 | –
18 | O=P(O)(O)C(Cc1cccnc1)P(=O)(O)O | > 1000 | –
19 | C[n+]1cccc(CC(O)(P(=O)(O)O)P(=O)(O)O)c1 | > 1000 | –
20 | C#CCCOP(=O)(O)OP(=O)(O)O [BUT-3-YNYL DIPHOSPHATE] | 0.45 | 0.06
